Consider nine molecules from PubChem BioAssay AID588745 (Vanderbilt Specialized Chemistry Center, 2011).

Active and inactive are the calls of the source.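 Rule for the calls: active = compounds whose response rose with dose, given a half-maximal potency and peak effect versus acetylcholine; inactive = the rest.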

The test has as its target Muscarinic acetylcholine receptor M3 (Homo sapiens) (UniProt P20309). In words: potentiation of ACh at human M3 – CHO cells, calcium fluorescence, counter-screen, dose response (AID 588745). In a few lines:
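Assay system: human M3 CHO cells. Incubation: compound 144 s before EC20 ACh, EC80 ACh 86 s later, 37 °C. Detection: Fluo-4 calcium fluorescence. Benchmarks: wells with maximal 1 mM acetylcholine for normalization.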
(Counterscreens check selectivity or assay interference.)

As for `Cc1nc2sc(C(=O)NCc3cccnc3)c(N)c2c(C)c1Cl`, the outcome was inactive.

Consider `Cc1nc2sc(C(=O)NCCc3ccncc3)c(N)c2c(C)c1Cl`, for which the result was inactive.

`Cc1nc2sc(C(=O)NCc3ccccc3)c(N)c2c(C)c1Cl`: the result was inactive.

For the molecule `Cc1nc2sc(C(=O)NCc3ccncn3)c(N)c2c(C)c1Cl`, the outcome was inactive.

For `Cc1nc2sc(C(=O)NCc3nccs3)c(N)c2c(C)c1Cl`, the result was inactive.

In the case of `Cc1nc2sc(C(=O)NCc3cccc(F)c3F)c(N)c2c(C)c1Cl`, the outcome was inactive.

Regarding `Cc1nc2sc(C(=O)NC3CC3)c(N)c2c(C)c1Cl`, the result was inactive.

Take `Cc1nc2sc(C(=O)NCc3ccc4c(c3)OCO4)c(N)c2c(C)c1Cl`: the outcome was inactive.

For `Cc1nc2sc(C(=O)NCc3ccncc3)c(N)c2c(C)c1Cl`, the outcome was inactive.
